From publication PMC6032921 (Acta Physiologica (Oxford, England), 2018)

Assays:
[1] = list of hypothermia‐inducing TRPV1 antagonists; cited from earlier work
TRPV1 [2] = conditions: cited from earlier work; for effect on TRPV1 activation by protons in vitro: ref Lehto et al 16
TRPV1 [3] = conditions: cited from earlier work
rats [4] = conditions: cited from earlier work
rat TRPV1 channels [5] = biological target: T1, rat TRPV1 channels (Rattus norvegicus, UniProt O35433); conditions: cited from earlier work
rats [6] = conditions: rat models of inflammatory pain and heat hyperalgesia; cited from earlier work
humans = conditions: clinical trial in humans; cited from earlier work
rat TRPV1 channels [7] = biological target: T1, rat TRPV1 channels; assay: ^45Ca^2+ uptake assay with scintillation counter, CHO cells expressing rat TRPV1; assay type: cell-based; conditions: pH 5.0
How it was run: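 CHO cells stably expressing rat TRPV1 were seeded 2 days before the assay (20,000 cells/well). Cells were exposed for 2 min at room temperature to test compound (200 pmol L⁻¹ to 4 μmol L⁻¹) with capsaicin (500 nmol L⁻¹) in HBSS pH 7.4 with BSA and HEPES, or with compound in MES buffer pH 5.0 with 30 mmol L⁻¹ HEPES. ⁴⁵Ca²⁺ (10 μCi mL⁻¹ final) was added for 2 min, cells were washed, and uptake was measured by scintillation counting.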

Trpv1 ^+/+ mice [8] = assay: Abdominal T b in Trpv1 +/+ mice, telemetry, i.p. catheter; assay type: in vivo, mouse; conditions: 10 mg kg^−1 i.p.
How it was run: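 Mice of both sexes (18‐27 g) were habituated to wire‐mesh confiners for 8 days. Under ketamine‐xylazine they were implanted intraperitoneally with a telemetry transmitter and a saline‐filled catheter, and tested 3‐6 days later. Test compound (0.75 mg mL⁻¹ in saline with 5% Tween‐80, warmed to 37°C) was given as a 10 mg kg⁻¹ bolus (~13 mL kg⁻¹) via the catheter, versus vehicle. Abdominal T_b was analysed by 2‐way ANOVA with Fisher's LSD.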

Trpv1 ^−/− mice [9] = assay: Abdominal T b in Trpv1 −/− mice, telemetry, i.p. catheter; assay type: in vivo, mouse; conditions: 10 mg kg^−1 i.p.
Trpv1 ^−/− mice [10] = assay: Abdominal T b in Trpv1 −/− mice, telemetry, i.g. gavage; assay type: in vivo, mouse; conditions: 30 mg kg^−1 i.g.
Trpv1 ^+/+ mice [11] = assay: Abdominal T b in Trpv1 +/+ mice, telemetry, i.g. gavage; assay type: in vivo, mouse; conditions: 30 mg kg^−1 i.g., at 140 minutes
corneal TRPV1 channels = corneal TRPV1 channels (Rattus norvegicus, UniProt O35433); assay: Eye‐wiping test after intra‐abdominal RTX desensitization; assay type: in vivo; conditions: rats desensitized with RTX 20 μg kg^−1 i.p.
How it was run: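 This test was done 6‐16 days after i.p. RTX (20 μg kg⁻¹) or vehicle pre‐treatment of rats. Counts were compared between desensitized and sham‐desensitized rats by […] 2‐tailed Student's t test.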

human TRPV1 channels = human TRPV1 channels (Homo sapiens, UniProt Q8NER1); conditions: cited from earlier work
Chain of human TRPV1 channels (Q8NER1 whole entry): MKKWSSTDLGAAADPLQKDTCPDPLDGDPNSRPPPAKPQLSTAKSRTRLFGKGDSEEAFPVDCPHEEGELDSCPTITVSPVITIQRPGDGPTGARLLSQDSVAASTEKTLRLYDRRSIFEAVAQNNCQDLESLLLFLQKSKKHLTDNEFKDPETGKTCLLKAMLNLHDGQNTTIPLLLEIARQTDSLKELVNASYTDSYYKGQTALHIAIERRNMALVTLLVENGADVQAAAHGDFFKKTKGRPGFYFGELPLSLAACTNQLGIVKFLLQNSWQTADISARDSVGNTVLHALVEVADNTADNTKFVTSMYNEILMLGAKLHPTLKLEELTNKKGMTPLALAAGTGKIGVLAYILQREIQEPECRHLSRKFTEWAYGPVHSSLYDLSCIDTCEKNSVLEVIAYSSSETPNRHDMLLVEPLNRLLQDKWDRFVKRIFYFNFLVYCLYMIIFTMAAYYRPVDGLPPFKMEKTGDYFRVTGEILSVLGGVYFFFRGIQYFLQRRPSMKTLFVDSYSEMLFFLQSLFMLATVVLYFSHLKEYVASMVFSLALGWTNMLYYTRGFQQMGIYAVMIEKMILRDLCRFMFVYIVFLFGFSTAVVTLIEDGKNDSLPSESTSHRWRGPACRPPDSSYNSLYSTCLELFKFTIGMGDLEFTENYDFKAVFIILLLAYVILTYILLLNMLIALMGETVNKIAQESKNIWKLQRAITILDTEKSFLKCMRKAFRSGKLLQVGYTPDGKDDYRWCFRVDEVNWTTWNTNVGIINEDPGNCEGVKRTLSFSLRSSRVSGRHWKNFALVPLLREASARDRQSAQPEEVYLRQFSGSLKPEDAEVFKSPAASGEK

T1 sequence (O35433 whole entry): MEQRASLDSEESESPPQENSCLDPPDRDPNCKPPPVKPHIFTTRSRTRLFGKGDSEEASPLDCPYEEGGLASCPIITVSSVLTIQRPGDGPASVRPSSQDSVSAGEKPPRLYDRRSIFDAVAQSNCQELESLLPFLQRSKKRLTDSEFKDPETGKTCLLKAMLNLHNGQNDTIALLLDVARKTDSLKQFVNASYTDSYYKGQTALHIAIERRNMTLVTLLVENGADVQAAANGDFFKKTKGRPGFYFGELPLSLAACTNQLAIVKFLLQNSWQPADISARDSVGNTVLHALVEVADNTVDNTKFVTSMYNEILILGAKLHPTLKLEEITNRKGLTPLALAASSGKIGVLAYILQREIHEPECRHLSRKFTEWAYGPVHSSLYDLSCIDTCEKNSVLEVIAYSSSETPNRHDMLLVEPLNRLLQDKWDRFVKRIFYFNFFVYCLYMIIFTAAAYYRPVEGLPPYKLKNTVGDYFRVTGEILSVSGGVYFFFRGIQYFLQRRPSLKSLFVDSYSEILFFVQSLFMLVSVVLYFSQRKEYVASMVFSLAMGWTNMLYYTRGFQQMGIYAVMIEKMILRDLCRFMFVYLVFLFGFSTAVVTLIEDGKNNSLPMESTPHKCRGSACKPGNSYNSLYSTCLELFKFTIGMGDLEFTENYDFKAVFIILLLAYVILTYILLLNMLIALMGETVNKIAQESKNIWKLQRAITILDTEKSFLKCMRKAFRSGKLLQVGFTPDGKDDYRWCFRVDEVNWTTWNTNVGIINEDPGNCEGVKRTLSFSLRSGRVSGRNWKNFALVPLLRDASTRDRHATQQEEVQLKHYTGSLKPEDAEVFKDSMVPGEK
Chain of corneal TRPV1 channels (O35433 whole entry): as above

O=C(/C=C/c1ccc(C(F)(F)F)cc1N1CCCCC1)Nc1cccc2c1C[C@H](O)C2 [AMG8562, (R, E)‐N‐(2‐hydroxy‐2,3‐dihydro‐1H‐inden‐4‐yl)‐3‐(2‐(piperidin‐1‐yl)‐4‐(trifluoromethyl)phenyl)‐acrylamide]
effect on deep body temperature (T b) [1]: cause hypothermia
effect on TRPV1 activation by protons in vitro (TRPV1 [2]): potentiated TRPV1 activation by protons in vitro
TRPV1 agonistic or capsaicin‐potentiating activity (TRPV1 [3]): showed no TRPV1 agonistic or capsaicin‐potentiating activity

Oc1cc2c(cc1O)CN(C(=S)NCCc1ccc(Cl)cc1)CCC2 [capsazepine]
effect on T b in rats (rats [4]): does not affect T b in rats
effect on proton activation of TRPV1 (rat TRPV1 channels [5]): no allosteric effect on proton activation
efficacy in pain models (rats [6]): efficacious

O=C(Nc1ccc(C(F)(F)F)cn1)N1CC=C(c2ncc([C@H](O)CO)cc2Cl)CC1 [V116517, 4‐[3‐chloro‐5‐[(1S)‐1,2‐dihydroxyethyl]‐2‐pyridyl]‐N‐[5‐(trifluoromethyl)‐2‐pyridyl]‐3,6‐dihydro‐2H‐pyridine‐1‐carboxamide]
effect on T b in rats (rats [4]): causing hyperthermia in rats
effect on T b in humans (humans): caused no hyperthermia
effect on TRPV1 activation by protons (TRPV1 [2]): potently blocking TRPV1 activation by protons

O=C(/C=C/c1ccc(C(F)(F)F)nc1N1CCCCC1)Nc1cccc2c1CC(O)CC2 (centres unmarked) [AMG0347]
effect on deep T b in rats (rats [4]): increase deep T b in rats

CC(C)(C)c1ccc(CNC(=S)NCc2ccc(NS(C)(=O)=O)c(F)c2)cc1 [JYL1421]
effect on deep body temperature (T b) [1]: cause hypothermia
TRPV1 agonistic or capsaicin‐potentiating activity (TRPV1 [3]): showed no TRPV1 agonistic or capsaicin‐potentiating activity

O=C(NCc1ccc(C(F)(F)F)cc1)Nc1cccc2cnccc12 [A‐425619, 1‐isoquinolin‐5‐yl‐3‐(4‐trifluoromethyl‐benzyl)‐urea]
effect on deep body temperature (T b) [1]: cause hypothermia
TRPV1 agonistic or capsaicin‐potentiating activity (TRPV1 [3]): showed no TRPV1 agonistic or capsaicin‐potentiating activity

CC(=O)Nc1nc2c(Oc3cc(-c4ccc(C(F)(F)F)cc4)ncn3)cccc2s1 [AMG 517]
effect on deep T b in rats (rats [4]): increase deep T b in rats

FC(F)(F)c1ccc(-c2cc(Nc3ccc4ncsc4c3)ncn2)c(NCC2CCCCC2)c1 [AMG7905]
effect on ^45Ca^2+ influx in the proton activation mode (rat TRPV1 channels [7]): concentration‐dependent potentiation
drop in T b compared to vehicle (Trpv1 ^+/+ mice [8]): > 2 °C
effect on T b (Trpv1 ^−/− mice [9]): neither A‐1165901 nor AMG7905 had any effect on T b
effect on deep body temperature (T b) [1]: cause hypothermia
effect on TRPV1 activation by protons in vitro (TRPV1 [2]): potentiated TRPV1 activation by protons in vitro
effect on T b (Trpv1 ^−/− mice [10]): did not cause hypothermia
biggest intertreatment difference in T b (hypothermia vs vehicle) (Trpv1 ^+/+ mice [11]): 7.8 °C
TRPV1 agonistic or capsaicin‐potentiating activity (TRPV1 [3]): showed no TRPV1 agonistic or capsaicin‐potentiating activity

C=C(C)[C@]12C[C@@H](C)[C@@]34O[C@](Cc5ccccc5)(O[C@@H]1[C@@H]3C=C(COC(=O)Cc1ccc(O)c(OC)c1)C[C@]1(O)C(=O)C(C)=C[C@@H]41)O2 [RTX, resiniferatoxin]
eye‐wiping response to topical RTX in desensitized vs sham‐desensitized rats (corneal TRPV1 channels): no meaningful difference

Cc1ccc(N2c3cccc(C(=O)Nc4ccc(OCC(F)(F)F)nc4)c3OC[C@@H]2CO)nc1 [JTS‐653, (3S)‐3‐(hydroxymethyl)‐4‐(5‐methylpyridin‐2‐yl)‐N‐[6‐(2,2,2‐trifluoroethoxy)pyridin‐3‐yl]‐3,4‐dihydro‐2H‐benzo[b][1,4]oxazine‐8‐carboxamide]
effect on T b in rats (rats [4]): cause hyperthermia in rats
effect on proton‐induced activation of TRPV1 (rat TRPV1 channels [5]): potently block proton‐induced activation
effect on proton‐induced activation of TRPV1 (human TRPV1 channels): potently block proton‐induced activation

C=C(C)[C@]12C[C@@H](C)[C@@]34O[C@](Cc5ccccc5)(O[C@@H]1[C@@H]3C=C(COC(=O)Cc1cc(I)c(O)c(OC)c1)C[C@]1(O)C(=O)C(C)=C[C@@H]41)O2 [5′‐I‐RTX, 5′‐iodo‐resiniferatoxin]
effect on deep body temperature (T b) [1]: cause hypothermia
TRPV1 agonistic or capsaicin‐potentiating activity (TRPV1 [3]): partial agonists
